Data published in publication PMC11410521 (Biochemical pharmacology, 2024).
“And” between values parts separate entries of the source, which are not always exact repeats. Equal entries are not always repeated. Where two headings read alike, the source gives them in different places.

Legend:
[1] = system: human liver microsomes from six individual liver donors; assay type: in vitro ADME; settings: for inhibition of M3 formation in donor HL-109: HL-109: low CYP2C19 activity, high CYP3A activity, no CYP3A5 expression
Procedure, shortened: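 HLMs from six donors (2 CYP3A5 expressors, 4 non-expressors), 1 mg/mL, were preincubated 10 min with 0.5 μM CYP3cide plus 1 mM NADPH, with a methanol vehicle control. They were diluted 40-fold to 0.025 mg/mL in buffer with 1 mM NADPH, then 2 μM THC was added. Reactions ran 2 min before quench and LC-MS/MS. % activity remaining was normalised to vehicle, in duplicate.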

human FABP1 [2] = target: T1, human FABP1 (Homo sapiens, UniProt P07148); assay: DAUDA displacement assay of cannabinoid binding to FABP1
T1 sequence (P07148 1-127): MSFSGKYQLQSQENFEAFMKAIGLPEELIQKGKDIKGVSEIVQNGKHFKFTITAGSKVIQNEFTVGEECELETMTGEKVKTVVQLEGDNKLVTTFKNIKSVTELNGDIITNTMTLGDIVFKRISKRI
Procedure, shortened: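 Purified human FABP1, protein quantified by BCA and held on ice in gel filtration buffer with 0.5 mM DTT, titrated with test cannabinoid displacing DAUDA. Fluorescence spectra scanned at 600 nm/min, PMT 800 V. Bound-DAUDA signal extracted by singular value decomposition. Kd from ternary binding model fit; EC50 from three-parameter dose-response fit. Mean ± SD, three days, ≥2 protein batches.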

[3] = Kinetics of THC metabolite formation in pooled human liver microsomes; assay type: in vitro ADME; settings: human, pooled human liver microsomes, pooled HLMs 0.1 mg/mL
Procedure, shortened: (§1)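 Pooled HLMs at 0.1 mg/mL with nominal THC 0.05–5 μM in 100 mM potassium phosphate pH 7.4. After 5 min preincubation at 37 °C, 1 mM NADPH was added and reactions ran 2 min, within time linearity. Quench was acetonitrile/1% formic acid with 11-OH-THC-d3, then LC-MS/MS. Michaelis-Menten fits used bead-measured free THC; linear fits gave CLint,u where saturation was absent. Three days, duplicates.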

[4] = system: pooled human liver microsomes; assay: as above; assay type: in vitro ADME; settings: pooled HLMs 0.1 mg/mL; mean ± SD, 3 days
Procedure, shortened: as §1

CYP2C9 = assay: THC incubations with recombinant CYP2C9 in the presence and absence of FABP1; assay type: in vitro ADME, human; settings: human
Procedure, shortened: (§2)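 Recombinant CYP2C9 (Supersomes) at 1 nM (0.0016 mg/mL microsomal protein), with seven nominal THC concentrations of 10–640 nM in pH 7.4 phosphate buffer, ±20 μM FABP1 added before 5 min preincubation at 37 °C. Started with 1 mM NADPH, 1 min, with a no-NADPH control. Quench was acetonitrile/formic acid with 11-OH-THC-d3, then LC-MS/MS. Km,u and kcat came from Michaelis-Menten fits against free THC; matched pairs, separate days.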

recombinant CYP2C9 = assay: as above; assay type: in vitro ADME, human; settings: recombinant CYP2C9, absence of FABP1
Procedure, shortened: as §2

CYP2C19 = assay: THC incubations with recombinant CYP2C19 in the presence and absence of FABP1; assay type: in vitro ADME, human; settings: human
Procedure, shortened: (§3)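 Recombinant CYP2C19 (Supersomes) at 1 nM (0.013 mg/mL microsomal protein), with nominal THC 0.02–1.0 μM, ±20 μM FABP1 added before 5 min preincubation at 37 °C. Started with 1 mM NADPH, 2 min, with a no-NADPH control, then quench and LC-MS/MS. Matched ±FABP1 pairs. Michaelis-Menten fits against free THC from bead measurements, with a mass-balance calculation when FABP1 was present. Replicates on separate days.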

recombinant CYP2C19 = assay: as above; assay type: in vitro ADME, human
Procedure, shortened: as §3

CYP3A4 = assay: THC incubations with recombinant CYP3A4 in the presence and absence of FABP1; assay type: in vitro ADME, human; settings: human
Procedure, shortened: (§4)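 Recombinant CYP3A4 (Supersomes) at 0.625 nM (0.004 mg/mL microsomal protein), with seven nominal THC concentrations of 0.156–3.75 μM, ±20 μM FABP1 added before 5 min preincubation at 37 °C. Started with 1 mM NADPH, 1 min, with a no-NADPH control, then LC-MS/MS. M4 data were fitted to an allosteric sigmoidal model (K0.5, h); other metabolites used Michaelis-Menten fits, against free THC; matched pairs.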

recombinant CYP3A4 = assay: as above; assay type: in vitro ADME, human
Procedure, shortened: as §4

[5] = THC unbound fraction in human liver microsome incubations; assay type: in vitro ADME; settings: pooled liver microsomes, pH 7.4
Procedure, shortened: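 Magnetic silica beads (200 μL), washed three times, were pre-equilibrated 30 min on ice with HLM protein at incubation concentration in 0.5 mL buffer. THC was added at each nominal kinetic concentration and incubated 30 min at 37 °C with shaking, then cooled 5 min. Total and supernatant samples were quenched and measured by LC-MS/MS; fu = Cfree/Ctotal.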

[6] = THC unbound fraction in incubations with recombinant CYPs; assay type: in vitro ADME; settings: human, recombinant CYP3A4 microsomes (Supersomes), pH 7.4
Procedure, shortened: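 Magnetic silica beads (50 μL), washed three times, were pre-equilibrated 30 min on ice with recombinant CYP at incubation protein concentration in 0.2 mL buffer. THC was added at each nominal kinetic concentration and incubated 30 min at 37 °C with shaking, then cooled 5 min at room temperature. Total and supernatant THC were measured by LC-MS/MS; fu = Cfree/Ctotal.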

recombinant CYPs = assay: THC metabolite formation by a panel of recombinant CYPs; assay type: in vitro ADME, human; settings: 10 μM THC
Procedure, shortened: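 Individual recombinant CYPs (10 pmol/mL) across a twelve-enzyme panel were preincubated 5 min at 37 °C with 10 μM THC in 100 mM potassium phosphate pH 7.4. Reactions were started with 1 mM NADPH and ran 15 min, then were quenched with acetonitrile/1% formic acid containing 11-OH-THC-d3 and analysed by LC-MS/MS. Relative formation was the metabolite/internal-standard peak-area ratio; peaks below S/N 5 were not quantified.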

[7] = system: human liver microsomes from three individual donors; assay: Impact of FABP1 on THC metabolism in HLMs from individual donors; assay type: in vitro ADME; settings: HLM incubations
[8] = cited from earlier work
[9] = system: HLMs and recombinant CYP2C9; settings: cited from earlier work; for Km: in HLM
human FABP1 [10] = target: T1, human FABP1; settings: read-out: Kd previously reported; cited from earlier work
[11] = cited from earlier work; remark: listed apart in the source
[12] = recombinant CYP3A4, absence of FABP1, allosteric sigmoidal model
[13] = THC depletion, 500 nM nominal, 0.2% BSA

Structure (SMILES): CCC1(c2ccccc2)NC(=O)N(Cc2ccccc2)C1=O (single isomer, unassigned; (+)) [Benzylnirvanol, (+)-N-3-benzylnirvanol]
- inhibition of M3 formation in donor HL-109 [1]: no impact

Structure (SMILES): CCCCC/C=C\C/C=C\C/C=C\C/C=C\CCCC(=O)OC(CO)CO [2AG, 2-arachidonoylglycerol]
- EC50 (human FABP1 [2]): 180 ± 20 nM
- Kd (human FABP1 [2]): 60 ± 40 nM

Structure (SMILES): CCCCC/C=C\C/C=C\C/C=C\C/C=C\CCCC(=O)NCCO [AEA, anandamide]
- EC50 (human FABP1 [2]): 310 ± 140 nM

Structure (SMILES): C=C(C)[C@@H]1CCC(C)=C[C@H]1c1c(O)cc(CCCCC)cc1O [CBD, cannabidiol]
- EC50 (human FABP1 [2]): 920 ± 70 nM

Structure (SMILES): Cc1ccc(-c2c(-c3nn(C)c4ncnc(N5CC[C@H](N6CCCCC6)C5)c34)cnn2C)cc1 [CYP3cide]
- inhibition of M4 formation in donors without CYP3A5 expression ([1]; CYP3cide 0.5 μM): ~100%
- inhibition of M3 formation in donor HL-109 [1]: ~100%

Structure (SMILES): CCCCCc1cc(O)c2c(c1)OC(C)(C)[C@@H]1CCC(C)=C[C@@H]21 [THC, Δ9-tetrahydrocannabinol]
- EC50 (human FABP1 [2]): 220 ± 130 nM
- Km at 2 min ([3]; Km,unbound of M2 formation, free THC concentrations): > 45 nM
- Km at 2 min ([3]; Km,unbound of M3 formation, free THC concentrations): > 45 nM
- Km at 2 min ([3]; Km,unbound of M4 formation, no saturation, linear): > 45 nM
- Vmax of 11-OH-THC formation [4]: 521 ± 53 pmol/min/mg HLM
- Km at 1 min (CYP2C9; recombinant CYP2C9 (Supersomes) with 20 μM FABP1, Km,u + FABP1, 11-OH-THC formation, recombinant CYP2C9, 20 μM FABP1): > 20 nM
- Km at 1 min (CYP2C9; recombinant CYP2C9 (Supersomes), Km,u −FABP1, 11-OH-THC formation, recombinant CYP2C9, absence of FABP1): 0.8 nM
- Km (recombinant CYP2C9; read-out: Km,u −FABP1, 11-OH-THC formation): 0.77 ± 0.16 nM
- kcat −FABP1, 11-OH-THC formation (recombinant CYP2C9): 0.2 s⁻¹ and 0.2 ± 0.0145 s⁻¹
- Km at 2 min (CYP2C19; recombinant CYP2C19 (Supersomes) with 20 μM FABP1, Km,u + FABP1, 11-OH-THC formation, recombinant CYP2C19, 20 μM FABP1): 5.2 ± 0.64 nM
- Km at 2 min (CYP2C19; recombinant CYP2C19 (Supersomes) with 20 μM FABP1, Km,u + FABP1, M3 formation, recombinant CYP2C19, 20 μM FABP1): 4.7 ± 0.72 nM
- Km at 2 min (CYP2C19; recombinant CYP2C19 (Supersomes), Km,u −FABP1, 11-OH-THC formation, recombinant CYP2C19, absence of FABP1): 2.2 nM
- Km at 2 min (CYP2C19; recombinant CYP2C19 (Supersomes), Km,u −FABP1, M3 formation, recombinant CYP2C19, absence of FABP1): 2.2 nM
- kcat + FABP1, 11-OH-THC formation (recombinant CYP2C19; recombinant CYP2C19, 20 μM FABP1): 0.133 ± 0.0333 s⁻¹
- kcat −FABP1, 11-OH-THC formation (recombinant CYP2C19; recombinant CYP2C19, absence of FABP1): 0.233 s⁻¹ and 0.233 ± 0.0113 s⁻¹
- Km at 1 min (CYP3A4; recombinant CYP3A4 (Supersomes) with 20 μM FABP1, Km,u + FABP1, M2 formation, recombinant CYP3A4, 20 μM FABP1): > 20 nM
- Km at 1 min (CYP3A4; recombinant CYP3A4 (Supersomes) with 20 μM FABP1, Km,u + FABP1, M4 formation, recombinant CYP3A4, 20 μM FABP1): > 20 nM
- Km at 1 min (CYP3A4; recombinant CYP3A4 (Supersomes), Km,u of the other three major metabolites, formed mainly by recombinant CYP3A4/5): > 10 nM
- Km at 1 min (CYP3A4; recombinant CYP3A4 (Supersomes), Km,u −FABP1, M2 formation, recombinant CYP3A4, absence of FABP1): 29 ± 19 nM
- Km at 1 min (CYP3A4; recombinant CYP3A4 (Supersomes), Km,u −FABP1, M3 formation, recombinant CYP3A4, absence of FABP1): 18 ± 13 nM
- M3 formation by recombinant CYP3A4 in the presence of FABP1 (recombinant CYP3A4; 20 μM FABP1): completely abolished
- K0.5,u −FABP1, M4 formation (recombinant CYP3A4; [12]): 43 ± 25 nM
- hill slope (h), M4 formation (recombinant CYP3A4; [12]): 1.4 ± 0.5
- fraction unbound at 30 min [5]: 0.015 ± 0.001
- fraction unbound at 30 min [6]: 0.15 ± 0.02
- velocity of 11-OH-THC formation by CYP2C9 and CYP2C19 relative to CYP2D6 (recombinant CYPs): ~ 3 fold
- velocity of 11-OH-THC formation by CYP2C9 and CYP2C19 relative to other CYPs (recombinant CYPs): > 10 fold
- decrease in free concentrations of THC by FABP1 binding ([7]; 2 μM THC, 20 μM FABP1 vs absence): 86%
- free THC in the absence of FABP1 ([7]; 2 μM nominal THC): 14 nM
- free THC in the presence of FABP1 ([7]; 2 μM nominal THC, 20 μM FABP1): 2 nM
- dose recovered in urine and feces ([8]; after iv administration): less than 1%
- THC exposure (AUC) in CYP2C9*3/*3 carriers compared to CYP2C9*1/*1 carriers ([8]; after oral dosing): 3 fold
- hepatic extraction ratio [8]: around 0.8
- increase of AUC of THC when co-administered with ketoconazole [8]: ~ 80%
- contribution of CYP2C9 to THC clearance (fraction metabolized) ([8]; estimated from AUC in CYP2C9 genotypes): about 70%
- THC exposure on co-administration of rifampicin ([8]; oral dosing of THC): decreases THC exposure
- THC metabolic clearance in pooled HLMs assigned to CYP2C9 [9, 13]: 91% and > 90%
- THC metabolic clearance in pooled HLMs assigned to CYP2D6 [9, 13]: 9%
- Km ([9]; read-out: unbound Km (Km,u) for 11-OH-formation): 8 nM
- Km ([9]; read-out: unbound Km (Km,u) for THC depletion): 7 nM
- Kd (human FABP1 [10]): 2900 nM
- blood to plasma ratio [11]: 0.67
- plasma protein binding fu ([11]; plasma): 0.01
